Results as given in ChEMBL document CHEMBL1122328, “Hypolipidemic activity of phthalimide derivatives. 2. N-phenylphthalimide and derivatives” (1983).

Assays:
Type in all cases: functional
Mus musculus [1] = test: Effect on Serum cholesterol levels on CF1 male mice at a dose of 20 (mg/kg)/day after 16 days
Summary of the method: (§1)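 CF1 male mice (~25 g), drug suspended in 1% carboxymethylcellulose in water, given ip daily for 16 days; n = 6; vehicle control. Tail-vein blood on days 9 and 16, serum cholesterol by modified Liebermann–Burchard reaction; day-14 serum triglyceride by commercial kit; expressed as % control.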

Mus musculus [2] = test: Effect on Serum cholesterol levels on CF1 male mice at a dose of 20 (mg/kg)/day after 9 days; summary of the method: as §1
Mus musculus [3] = test: Effect on Serum triglyceride levels on CF1 male mice at a dose of 20 (mg/kg)/day after 14 days; summary of the method: as §1

SMILES	Serum cholesterol (% of control) (Mus musculus [1]) [%]	Control (Mus musculus [2]) [%]	Control (Mus musculus [3]) [%]
CC(=O)c1ccc(N2C(=O)c3ccccc3C2=O)cc1	55	83	66
O=C(O)c1ccc(N2C(=O)c3ccccc3C2=O)cc1	53	89	58
CCc1ccc(N2C(=O)c3ccccc3C2=O)cc1	89	89	96
CCc1cccc(N2C(=O)c3ccccc3C2=O)c1	82	89	95
CC(=O)c1cccc(N2C(=O)c3ccccc3C2=O)c1	84	87	74
O=C(O)c1cccc(N2C(=O)c3ccccc3C2=O)c1	69	81	71
CCc1ccccc1N1C(=O)c2ccccc2C1=O	103	88	92
CCOC(=O)C(C)(C)Oc1ccc(Cl)cc1 [CLOFIBRATE]	96	98	91
O=C1c2ccccc2C(=O)N1c1ccccc1 [N-PHENYL-PHTHALIMIDE]	57	92	61
O=C(O)c1ccccc1N1C(=O)c2ccccc2C1=O [N-PHTHALOYLANTHRANILIC ACID]	77	92	78
O=C1NC(=O)c2ccccc21 [PHTHALIMIDE]	57	63	44
